Data on 12 compounds can be found in BindingDB's records for doi:10.1021/jm970240y (Sanofi Recherche, 1997).

The IC50 is the concentration that gives 50% inhibition.

The target in this assay is Integrin alpha-IIb/beta-3 (Homo sapiens, UniProt P08514+P05106). The assay can be described thus: In vitro inhibition of ADP-induced (2.5 uM) human platelet aggregation. In outline: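 Human PRP from citrated blood (0.38% final) of unmedicated donors, spun 1000g 10 min; compound added in DMSO (0.01% final) 1 min before 2.5 μM ADP. Aggregation by Born method, measured as maximum curve height; percent inhibition calculated against vehicle-alone aggregation.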
Sequence of Integrin alpha-IIb/beta-3 (P05106 27-788 limits assumed): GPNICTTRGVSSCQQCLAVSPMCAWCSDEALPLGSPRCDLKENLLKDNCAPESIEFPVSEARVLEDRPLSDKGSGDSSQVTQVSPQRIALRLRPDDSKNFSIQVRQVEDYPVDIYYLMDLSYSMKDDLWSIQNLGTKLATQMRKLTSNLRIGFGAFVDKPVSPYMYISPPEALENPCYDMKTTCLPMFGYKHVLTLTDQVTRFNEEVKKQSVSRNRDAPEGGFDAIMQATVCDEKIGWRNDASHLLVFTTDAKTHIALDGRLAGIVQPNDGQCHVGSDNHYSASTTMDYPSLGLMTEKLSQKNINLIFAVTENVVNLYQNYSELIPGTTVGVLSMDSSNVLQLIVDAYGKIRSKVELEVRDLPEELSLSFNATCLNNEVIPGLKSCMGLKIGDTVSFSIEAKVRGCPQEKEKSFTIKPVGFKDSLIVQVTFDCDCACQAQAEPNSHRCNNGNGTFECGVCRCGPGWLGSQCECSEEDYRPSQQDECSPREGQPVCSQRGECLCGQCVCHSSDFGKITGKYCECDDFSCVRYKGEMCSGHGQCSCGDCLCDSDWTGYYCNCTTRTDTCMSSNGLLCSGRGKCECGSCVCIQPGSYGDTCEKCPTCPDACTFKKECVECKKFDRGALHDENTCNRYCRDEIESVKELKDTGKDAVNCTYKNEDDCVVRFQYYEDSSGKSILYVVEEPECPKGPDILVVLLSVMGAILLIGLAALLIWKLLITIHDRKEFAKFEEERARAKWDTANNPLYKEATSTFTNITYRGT
Sequence of Integrin alpha-IIb/beta-3 (P08514 32-887 limits assumed): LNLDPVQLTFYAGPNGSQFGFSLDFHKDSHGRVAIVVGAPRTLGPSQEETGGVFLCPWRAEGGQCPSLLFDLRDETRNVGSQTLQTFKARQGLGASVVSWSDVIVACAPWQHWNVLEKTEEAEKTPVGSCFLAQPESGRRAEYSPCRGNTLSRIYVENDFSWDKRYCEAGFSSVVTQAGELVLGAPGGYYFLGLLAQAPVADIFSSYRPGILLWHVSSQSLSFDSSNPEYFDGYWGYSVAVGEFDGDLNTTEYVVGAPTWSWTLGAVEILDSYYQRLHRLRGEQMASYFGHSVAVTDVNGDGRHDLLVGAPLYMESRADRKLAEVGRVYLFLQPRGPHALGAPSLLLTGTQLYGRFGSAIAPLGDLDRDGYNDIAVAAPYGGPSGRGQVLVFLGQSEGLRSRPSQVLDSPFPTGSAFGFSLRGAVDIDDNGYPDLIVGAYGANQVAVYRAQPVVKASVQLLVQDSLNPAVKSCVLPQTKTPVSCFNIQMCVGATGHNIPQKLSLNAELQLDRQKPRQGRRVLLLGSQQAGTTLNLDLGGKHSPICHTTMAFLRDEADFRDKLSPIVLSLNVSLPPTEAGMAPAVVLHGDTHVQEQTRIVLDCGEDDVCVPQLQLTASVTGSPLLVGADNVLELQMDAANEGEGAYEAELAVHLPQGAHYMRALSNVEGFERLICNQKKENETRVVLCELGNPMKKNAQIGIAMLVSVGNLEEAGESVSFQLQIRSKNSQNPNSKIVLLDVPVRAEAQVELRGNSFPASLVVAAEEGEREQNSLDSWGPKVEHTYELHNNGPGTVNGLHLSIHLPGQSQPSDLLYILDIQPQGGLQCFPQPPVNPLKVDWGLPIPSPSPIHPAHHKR
Sequence of Integrin alpha-IIb/beta-3 (P08514 891-1039 limits assumed): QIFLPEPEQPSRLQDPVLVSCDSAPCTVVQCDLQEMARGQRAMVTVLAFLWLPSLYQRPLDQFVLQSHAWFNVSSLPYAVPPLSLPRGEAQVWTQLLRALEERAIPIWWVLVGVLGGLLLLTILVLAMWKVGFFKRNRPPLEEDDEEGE
`CC(C)(C(=O)O)N1CCC(Nc2nc(-c3ccc(C(=N)N)cc3)cs2)CC1` [2-{4-[4-(4-Carbamimidoyl-phenyl)-thiazol-2-ylamino]-piperidin-1-yl}-2-methyl-propionic acid] showed an IC50 greater than 10000 nM.

As for `COC(=O)CC(C(=O)O)N1CCC(Nc2nc(-c3ccc(C(=N)N)cc3)cs2)CC1` (configuration not stated) [2-{4-[4-(4-Carbamimidoyl-phenyl)-thiazol-2-ylamino]-piperidin-1-yl}-succinic acid 4-methyl ester], half-maximal inhibition (IC50) required 85 nM.

As for `CC(C(=O)O)N1CCC(Nc2nc(-c3ccc(C(=N)N)cc3)cs2)CC1` (configuration not stated) [2-{4-[4-(4-carbamimidoyl-phenyl)-thiazol-2-ylamino]-piperidin-1-yl}-propionic acid], the IC50 was found to be 250 nM.

For `N=C(N)c1ccc(-c2csc(N(CCC(=O)O)C3CCN(CC(=O)O)CC3)n2)cc1` [3-[[4-(4-Carbamimidoyl-phenyl)-thiazol-2-yl]-(1-carboxymethyl-piperidin-4-yl)-amino]-propionic acid], the IC50 came to 46 nM.

`N=C(N)c1ccc(-c2csc(NC3CCN(CCC(=O)O)CC3)n2)cc1` [3-{4-[4-(4-carbamimidoyl-phenyl)-thiazol-2-ylamino]-piperidin-1-yl}-propionic acid] yielded an IC50 of 1800 nM.

Turning to `N=C(N)c1ccc(-c2csc(NC3CCN(C(C(=O)O)c4ccccc4Cl)CC3)n2)cc1` (configuration not stated) [4-[4-(4-carbamimidoyl-phenyl)-thiazol-2-ylamino]-piperidin-1-yl}-(2-chloro-phenyl)-acetic acid], inhibition was half-maximal at 6000 nM (IC50).

As for `N=C(N)c1ccc(-c2csc(N(CCCC(=O)O)C3CCN(CC(=O)O)CC3)n2)cc1` [4-[[4-(4-Carbamimidoyl-phenyl)-thiazol-2-yl]-(1-carboxymethyl-piperidin-4-yl)-amino]-butyric acid], the IC50 was determined as 96 nM.

`N=C(N)c1ccc(-c2csc(N(Cc3ccccc3)C3CCN(CC(=O)O)CC3)n2)cc1` [(4-{Benzyl-[4-(4-carbamimidoyl-phenyl)-thiazol-2-yl]-amino}-piperidin-1-yl)-acetic acid] had an IC50 of 230 nM. This IC50 lies about 2.4-fold higher than the previous one.

With `CN(c1nc(-c2ccc(C(=N)N)cc2)cs1)C1CCN(CC(=O)O)CC1` [(4-{[4-(4-carbamimidoyl-phenyl)-thiazol-2-yl]-methyl-amino}-piperidin-1-yl)-acetic acid], inhibition was half-maximal at 160 nM (IC50). The IC50 values of the last two compounds are within 1.5-fold of each other.

Regarding `N=C(N)c1ccc(-c2csc(N(CC(=O)O)C3CCN(CC(=O)O)CC3)n2)cc1` [[[4-(4-Carbamimidoyl-phenyl)-thiazol-2-yl]-(1-carboxymethyl-piperidin-4-yl)-amino]-acetic acid], the IC50 stood at 170 nM.

As to `N=C(N)c1ccc(-c2csc(NC3CCN(CC(=O)O)CC3)n2)cc1` [{4-[4-(4-Carbamimidoyl-phenyl)-thiazol-2-ylamino]-piperidin-1-yl}-acetic acid], inhibition was half-maximal at 42 nM (IC50).

The compound `N=C(N)c1ccc(-c2csc(NC3CCN(C(C(=O)O)c4ccccc4)CC3)n2)cc1` (configuration not stated) [{4-[4-(4-Carbamimidoyl-phenyl)-thiazol-2-ylamino]-piperidin-1-yl}-phenyl-acetic acid] showed a half-maximal inhibitory concentration (IC50) of 65 nM.
